Converted amounts (≈) assume the structure as drawn. Starred links: 1 amine or outer side, 2 acyl side, 3 side chain; linkers in the order of their positions; H or OH if unused. Positions of bridges follow the written chain, without caps; N, C: chain ends. Non-standard residues stand in square brackets, D forms with d. Residues, ends and D or L forms follow the SMILES beside them. *: point of attachment. pTerphenylCO(4''-OnC5H11) = CCCCCOc1ccc(-c2ccc(-c3ccc(C(=O)*)cc3)cc2)cc1; Orn(4R-OH,5R-OH) = O=C([C@H](C[C@@H](O)[C@@H](O)N[*:3])N[*:1])[*:2]; hTyr(3S-OH,4S-OH) = N[C@H](C(=O)O)[C@H](O)[C@@H](O)c1ccc(O)cc1; Pro(3S-OH,4S-Me) = C[C@H]1CN[C@H](C(=O)O)[C@H]1O; Hyp = O=C(O)[C@@H]1C[C@@H](O)CN1
Legend:
[1] = tested on: Nakaseomyces glabratus; assay: Antifungal activity against Candida glabrata 5376 infected in neutropenic ICR/Swiss mouse candidiasis model assessed as dose required for 1-log10 reduction in […] per kidney administered intraperitoneally every 48 hrs up to 4 days measured per 96 hrs; assay type: functional
Summary of the method: (§1)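 Neutropenic ICR/Swiss mice infected i.v. with the strain; therapy began 2 h later. Total doses of 1.25–320 mg/kg/96 h were given i.p. as 1, 2, 4 or 6 doses (q96h, q48h, q24h, q16h), three mice per regimen. Kidney CFU were counted after 4 days. Effect is the change from untreated controls at the end of therapy.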

[2] = AUC (0 to infinity) in serum of neutropenic ICR/Swiss mouse candidiasis model at 20 mg/kg, ip by reverse-phase high-pressure liquid chromatography; assay type: ADME, organism-based; design: time infinity, dose 20 mg/kg, route intraperitoneal
Summary of the method: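 Single ip dose in 0.2 ml to infected neutropenic mice. Serum from groups of three isoflurane-anaesthetised mice at 1, 4, 8, 12, 24 and 48 h, stored −80°C. Drug measured by reverse-phase HPLC with fluorescence detection against loratadine internal standard (calibration 10–50,000 ng/ml). Noncompartmental analysis; AUC by trapezoidal rule.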

[3] = tested on: Nakaseomyces glabratus; assay: Antifungal activity against Candida glabrata 5592 infected in neutropenic ICR/Swiss mouse candidiasis model assessed as dose required to maintain […] of 1.83 +/- 0.54 log10CFU per kidney administered intraperitoneally every 24 hrs up to 4 days measured per 24 hrs; assay type: functional
[4] = tested on: Nakaseomyces glabratus; assay: Antifungal activity against Candida glabrata 32930 assessed as complete growth inhibition after 24 hrs by CLSI end point method; assay type: functional; conditions: Nakaseomyces glabratus, 32930, 24 h
Summary of the method: (§2)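 CLSI M27-A2 broth dilution. Two end points read against the drug-free control well: partial inhibition (CLSI end point) and complete inhibition. Run in duplicate on four separate occasions; value is the mean. Drug stock in DMSO, diluted in 0.9% NaCl.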

[5] = tested on: Serum; assay: Fraction unbound in Candida glabrata 5376-infected neutropenic ICR/Swiss mouse serum at 1.25 mg/kg, ip administered 2 hrs postinfection as single dose; assay type: ADME, organism-based; design: dose 1.25 mg/kg, route intraperitoneal; conditions: in vivo
[6] = tested on: Candida albicans; assay: Antifungal activity against Candida albicans K-1 assessed as complete growth inhibition after 24 hrs by CLSI end point method; assay type: functional; conditions: K-1, 24 h; summary of the method: as §2
[7] = tested on: Nakaseomyces glabratus; assay: Antifungal activity against Candida glabrata 33609 infected in neutropenic ICR/Swiss mouse candidiasis model assessed as dose required for 1-log10 reduction in […] per kidney administered intraperitoneally every 24 hrs up to 4 days measured per 24 hrs; assay type: functional
Summary of the method: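 Neutropenic mice (cyclophosphamide sc on days −4, −1 and +2) were infected iv 2 h before therapy. Five total doses from 0.078 to 20 mg/kg/24 h were given ip q24h for 4 days, three mice per regimen. Kidney CFU were measured at the end of therapy. Static and 1-log-kill doses were derived from a Hill sigmoid dose-effect fit.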

[8] = tested on: Nakaseomyces glabratus; assay: Antifungal activity against Candida glabrata 33609 infected in neutropenic ICR/Swiss mouse candidiasis model assessed as fungal count per kidney administered 2 hrs postinfection measured up to 48 hrs; assay type: functional
Summary of the method: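 Female ICR/Swiss mice (23–27 g) made neutropenic with cyclophosphamide s.c. (150 mg/kg day −4, 100 mg/kg day −1, 100 mg/kg day +2). Infected by tail vein with 0.1 ml inoculum (~6.1 log10 CFU/ml). Kidneys of untreated mice were homogenised and plated on SDA for 24 h at 35°C. Growth over 48 h is given as log10 CFU/kidney.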

[9] = tested on: Candida albicans; assay: Antifungal activity against Candida albicans K-1 infected in neutropenic ICR/Swiss mouse candidiasis model assessed as dose required for 1-log10 reduction in […] per kidney administered intraperitoneally every 24 hrs up to 4 days measured per 24 hrs; assay type: functional
[10] = tested on: Nakaseomyces glabratus; assay: Antifungal activity against Candida glabrata 5376 infected in neutropenic ICR/Swiss mouse candidiasis model assessed as […] burden per kidney administered intraperitoneally every 24 hrs up to 4 days measured per 96 hrs; assay type: functional; conditions: Nakaseomyces glabratus, 5376, Kidney, ip; summary of the method: as §1
[11] = tested on: Nakaseomyces glabratus; assay: Antifungal activity against Candida glabrata 5592 assessed as partial growth inhibition after 24 hrs by CLSI end point method; assay type: functional; conditions: Nakaseomyces glabratus, 5592, 24 h
Summary of the method: (§3)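 Two end points were read against the drug-free control well: partial growth inhibition (the CLSI end point) and complete inhibition. Run in duplicate on four separate occasions; the value is the mean. Drug stock was made in DMSO and diluted in 0.9% NaCl.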

[12] = tested on: Nakaseomyces glabratus; assay: Antifungal activity against Candida glabrata 5376 infected in neutropenic ICR/Swiss mouse candidiasis model assessed as dose required to maintain […] of 3.71 +/- 0.21 log10CFU per kidney administered intraperitoneally once every 96 hrs measured per 96 hrs
[13] = tested on: Nakaseomyces glabratus; assay: Antifungal activity against Candida glabrata 5376 infected in neutropenic ICR/Swiss mouse candidiasis model assessed as […] burden per kidney administered intraperitoneally every 16 hrs up to 4 days measured per 96 hrs; assay type: functional; conditions: Nakaseomyces glabratus, 5376, Kidney, ip; summary of the method: as §1
[14] = tested on: Candida albicans; assay: Antifungal activity against Candida albicans after 24 hrs by broth microdilution method; assay type: functional
[15] = tested on: Nakaseomyces glabratus; assay: Antifungal activity against Candida glabrata 35315 infected in neutropenic ICR/Swiss mouse candidiasis model assessed as dose required to maintain […] burden of 1.83 +/- 0.54 log10CFU per kidney administered intraperitoneally every 24 hrs up to 4 days measured per 24 hrs; assay type: functional
[16] = tested on: Nakaseomyces glabratus; assay: Antifungal activity against Candida glabrata 513 assessed as complete growth inhibition after 24 hrs by CLSI end point method; assay type: functional; conditions: Nakaseomyces glabratus, 513, 24 h; summary of the method: as §3
[17] = tested on: Candida albicans; assay: Antifungal activity against Candida albicans K-1 infected in neutropenic ICR/Swiss mouse candidiasis model assessed as prolongation of fungal growth suppression at 20 mg/kg, ip administered 2 hrs postinfection as single dose by time-kill assay; assay type: functional; conditions: route intraperitoneal
Summary of the method: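 Single ip dose (20, 5 or 1.25 mg/kg) given 2 h after iv infection of neutropenic mice with K-1. Three treated and three control mice were sampled at intervals over 96 h for kidney CFU. PAFE is the time for treated burden to rise 1 log10 after serum levels fall below MIC, minus the same time in controls. Free drug was taken as 1%.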

[18] = tested on: Nakaseomyces glabratus; assay: Antifungal activity against Candida glabrata 33609 assessed as complete growth inhibition after 24 hrs by CLSI end point method; assay type: functional; conditions: Nakaseomyces glabratus, 33609, 24 h; summary of the method: as §2
[19] = tested on: Candida tropicalis; assay: Antifungal activity against Candida tropicalis 98-234 assessed as complete growth inhibition after 24 hrs by CLSI end point method; assay type: functional; conditions: 98-234, 24 h
[20] = tested on: Candida albicans; assay: Antifungal activity against Candida albicans 98-210 infected in neutropenic ICR/Swiss mouse candidiasis model assessed as fungal count per kidney administered 2 hrs postinfection measured up to 48 hrs; assay type: functional
Summary of the method: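 Untreated neutropenic mice infected via the tail vein (inoculum about 6.1 log10 CFU/ml, 0.1 ml). Growth is the rise in kidney CFU over 48 h. Kidneys were homogenised, serially diluted 1:10 and plated on SDA for 24 h at 35°C. Mean of three mice.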

[21] = tested on: Candida albicans; assay: Antifungal activity against Candida albicans K-1 infected in neutropenic ICR/Swiss mouse candidiasis model assessed as prolongation of fungal growth suppression at 1.25 mg/kg, ip administered 2 hrs postinfection as single dose by time-kill assay; assay type: functional; conditions: route intraperitoneal
Summary of the method: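 Single ip dose of 1.25, 5 or 20 mg/kg given 2 h after iv infection of neutropenic mice. Groups of 3 treated and 3 control mice sampled at 1–24 h intervals over 96 h. Kidney homogenates plated on SDA, 24 h at 35°C. PAFE = time for treated burden to rise 1 log10 CFU/kidney after serum level fell below MIC, minus the same time in controls.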

CCCCCOc1ccc(-c2ccc(-c3ccc(C(=O)N[C@H]4C[C@@H](O)[C@@H](O)NC(=O)[C@@H]5[C@@H](O)[C@@H](C)CN5C(=O)[C@H]([C@@H](C)O)NC(=O)[C@H]([C@H](O)[C@@H](O)c5ccc(O)cc5)NC(=O)[C@@H]5C[C@@H](O)CN5C(=O)[C@H]([C@@H](C)O)NC4=O)cc3)cc2)cc1 [ANIDULAFUNGIN] ({pTerphenylCO(4''-OnC5H11)}-[Orn(4R-OH,5R-OH)]T[Hyp][hTyr(3S-OH,4S-OH)]T[Pro(3S-OH,4S-Me)]; lactam 1-C)
Activity [1]: 27.4 mg/kg | AUC(0-inf) [2]: 382 µg·h/mL | Activity [3]: 3.57 mg/kg | MIC [4]: 0.12 µg/mL (≈ 0.105 µM) | Fu [5]: 1% | MIC [6]: 0.12 µg/mL (≈ 0.105 µM) | Activity [7]: 4.21 mg/kg | log10cfu [8]: 2.37 | Activity [9]: 2 mg/kg | ED50 [10]: 15.9 mg/kg | MIC [11]: 0.06 µg/mL (≈ 0.0526 µM) | Activity [12]: 9.06 mg/kg | ED50 [13]: 26.3 mg/kg | MIC90 [14]: 0.06 µg/mL (≈ 0.0526 µM) | Activity [15]: 6.4 mg/kg | MIC [16]: 0.12 µg/mL (≈ 0.105 µM) | Activity [17]: >96 h | MIC [18]: 0.12 µg/mL (≈ 0.105 µM) | MIC [19]: 0.12 µg/mL (≈ 0.105 µM) | log10cfu [20]: 3.5 | Activity [21]: 56 h

From ChEMBL document CHEMBL1153564 (Antimicrob Agents Chemother, 2008)
